# Columns and labels:
# Format in all cases: functional
# T47D [1] = assay: Inhibition of PR-A mRNA gene expression in human T47D cells at 100 nM by syber green assay
# Outline: (§1)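 T47D cells plated at 80,000/well without antibiotics two days before Oligofectamine transfection with agRNA duplex (25 or 100 nM final); medium changed at 24 h, harvest day 5 unless stated otherwise. TRIzol total RNA; PR mRNA by real-time PCR with SYBR Green: 50 °C 2 min, 95 °C 10 min, 40 cycles 95 °C 15 s/60 °C 1 min.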
# T47D [2] = assay: Inhibition of PR-B mRNA gene expression in human T47D cells at 100 nM by syber green assay
# Outline: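 T47D cells in RPMI-1640 with 10% FBS, NEAA, insulin, 37 °C, 5% CO2. Plated two days before transfection without antibiotics. Oligofectamine-mediated duplex RNA transfection at 100 nM final, medium changed at 24 h, harvest five days post-transfection. Total RNA extracted with TRIzol. hPR mRNA quantified by SYBR Green qPCR: 50 °C 2 min, 95 °C 10 min, then 40 cycles of 95 °C 15 s / 60 °C 1 min.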
# T47D [3] = assay: Inhibition of PR-A gene expression in human T47D cells at 25 nM by syber green assay; outline: as §1
# T47D [4] = assay: Inhibition of PR-B gene expression in human T47D cells at 25 nM by syber green assay; outline: as §1
Structure (SMILES),inhibition at 0.1 µM (T47D [1]) [%],inhibition at 0.1 µM (T47D [2]) [%],inhibition at 0.025 µM (T47D [3]) [%],inhibition at 0.025 µM (T47D [4]) [%]
Cc1cn([C@H]2C[C@H](OP(=O)(O)OC[C@H]3O[C@@H](n4cc(C)c(=O)[nH]c4=O)C[C@@H]3O)[C@@H](COP(=O)(O)O[C@H]3[C@@H](O)[C@H](n4ccc(N)nc4=O)O[C@@H]3COP(=O)(O)O[C@H]3[C@@H](O)[C@H](n4cnc5c(=O)[nH]c(N)nc54)O[C@@H]3COP(=O)(O)O[C@H]3[C@@H](O)[C@H](n4cnc5c(N)ncnc54)O[C@@H]3COP(=O)(O)O[C@H]3[C@@H](O)[C@H](n4ccc(N)nc4=O)O[C@@H]3COP(=O)(O)O[C@H]3[C@@H](O)[C@H](n4cnc5c(N)ncnc54)O[C@@H]3COP(=O)(O)O[C@H]3[C@@H](O)[C@H](n4cnc5c(=O)[nH]c(N)nc54)O[C@@H]3COP(=O)(O)O[C@H]3[C@@H](O)[C@H](n4ccc(N)nc4=O)O[C@@H]3COP(=O)(O)O[C@H]3[C@@H](O)[C@H](n4ccc(=O)[nH]c4=O)O[C@@H]3COP(=O)(O)O[C@H]3[C@@H](O)[C@H](n4cnc5c(=O)[nH]c(N)nc54)O[C@@H]3COP(=O)(O)O[C@H]3[C@@H](O)[C@H](n4cnc5c(N)ncnc54)O[C@@H]3COP(=O)(O)O[C@H]3[C@@H](O)[C@H](n4ccc(N)nc4=O)O[C@@H]3COP(=O)(O)O[C@H]3[C@@H](O)[C@H](n4ccc(N)nc4=O)O[C@@H]3COP(=O)(O)O[C@H]3[C@@H](O)[C@H](n4cnc5c(=O)[nH]c(N)nc54)O[C@@H]3COP(=O)(O)O[C@H]3[C@@H](O)[C@H](n4ccc(N)nc4=O)O[C@@H]3COP(=O)(O)O[C@H]3[C@@H](O)[C@H](n4ccc(=O)[nH]c4=O)O[C@@H]3COP(=O)(O)O[C@H]3[C@@H](O)[C@H](n4ccc(N)nc4=O)O[C@@H]3COP(=O)(O)O[C@H]3[C@@H](O)[C@H](n4ccc(=O)[nH]c4=O)O[C@@H]3COP(=O)(O)O[C@H]3[C@@H](O)[C@H](n4cnc5c(=O)[nH]c(N)nc54)O[C@@H]3COP(=O)(O)O[C@H]3[C@@H](O)[C@H](n4ccc(=O)[nH]c4=O)O[C@@H]3CO)O2)c(=O)[nH]c1=O,< 20,< 20,–,–
Cc1cn([C@H]2C[C@H](OP(=O)(O)OC[C@H]3O[C@@H](n4cnc5c(=O)[nH]c(N)nc54)C[C@@H]3OP(=O)(O)OC[C@H]3O[C@@H](n4cc(C)c(=O)[nH]c4=O)C[C@@H]3OP(=O)(O)OC[C@H]3O[C@@H](n4ccc(N)nc4=O)C[C@@H]3OP(=O)(O)OC[C@H]3O[C@@H](n4cc(C)c(=O)[nH]c4=O)C[C@@H]3OP(=O)(O)OC[C@H]3O[C@@H](n4cnc5c(=O)[nH]c(N)nc54)C[C@@H]3OP(=O)(O)OC[C@H]3O[C@@H](n4cnc5c(=O)[nH]c(N)nc54)C[C@@H]3OP(=O)(O)OC[C@H]3O[C@@H](n4ccc(N)nc4=O)C[C@@H]3OP(=O)(O)OC[C@H]3O[C@@H](n4ccc(N)nc4=O)C[C@@H]3OP(=O)(O)OC[C@H]3O[C@@H](n4cnc5c(N)ncnc54)C[C@@H]3OP(=O)(O)OC[C@H]3O[C@@H](n4cnc5c(=O)[nH]c(N)nc54)C[C@@H]3OP(=O)(O)OC[C@H]3O[C@@H](n4cc(C)c(=O)[nH]c4=O)C[C@@H]3OP(=O)(O)OC[C@H]3O[C@@H](n4ccc(N)nc4=O)C[C@@H]3OP(=O)(O)OC[C@H]3O[C@@H](n4ccc(N)nc4=O)C[C@@H]3OP(=O)(O)OC[C@H]3O[C@@H](n4cnc5c(N)ncnc54)C[C@@H]3OP(=O)(O)OC[C@H]3O[C@@H](n4ccc(N)nc4=O)C[C@@H]3OP(=O)(O)OC[C@H]3O[C@@H](n4cnc5c(N)ncnc54)C[C@@H]3OP(=O)(O)OC[C@H]3O[C@@H](n4cnc5c(=O)[nH]c(N)nc54)C[C@@H]3OP(=O)(O)OC[C@H]3O[C@@H](n4ccc(N)nc4=O)C[C@@H]3OP(=O)(O)OC[C@H]3O[C@@H](n4cc(C)c(=O)[nH]c4=O)C[C@@H]3OP(=O)(O)OC[C@H]3O[C@@H](n4cc(C)c(=O)[nH]c4=O)C[C@@H]3O)[C@@H](CO)O2)c(=O)[nH]c1=O,< 20,< 20,–,–
Cc1cn([C@@H]2O[C@H](COP(=O)(O)O[C@H]3C[C@H](n4cc(C)c(=O)[nH]c4=O)O[C@@H]3COP(=O)(O)O[C@H]3[C@@H](O)[C@H](n4ccc(N)nc4=O)O[C@@H]3COP(=O)(O)O[C@H]3[C@@H](O)[C@H](n4cnc5c(=O)[nH]c(N)nc54)O[C@@H]3COP(=O)(O)O[C@H]3[C@@H](O)[C@H](n4cnc5c(N)ncnc54)O[C@@H]3COP(=O)(O)O[C@H]3[C@@H](O)[C@H](n4ccc(N)nc4=O)O[C@@H]3COP(=O)(O)O[C@H]3[C@@H](O)[C@H](n4cnc5c(N)ncnc54)O[C@@H]3COP(=O)(O)O[C@H]3[C@@H](O)[C@H](n4ccc(N)nc4=O)O[C@@H]3COP(=O)(O)O[C@H]3[C@@H](O)[C@H](n4ccc(N)nc4=O)O[C@@H]3COP(=O)(O)O[C@H]3[C@@H](O)[C@H](n4ccc(=O)[nH]c4=O)O[C@@H]3COP(=O)(O)O[C@H]3[C@@H](O)[C@H](n4cnc5c(=O)[nH]c(N)nc54)O[C@@H]3COP(=O)(O)OC3[C@@H](O)[C@H](n4cnc5c(N)ncnc54)O[C@@H]3COP(=O)(O)O[C@H]3[C@@H](O)[C@H](n4ccc(N)nc4=O)O[C@@H]3COP(=O)(O)O[C@H]3[C@@H](O)[C@H](n4cnc5c(=O)[nH]c(N)nc54)O[C@@H]3COP(=O)(O)O[C@H]3[C@@H](O)[C@H](n4cnc5c(=O)[nH]c(N)nc54)O[C@@H]3COP(=O)(O)O[C@H]3[C@@H](O)[C@H](n4cnc5c(=O)[nH]c(N)nc54)O[C@@H]3COP(=O)(O)O[C@H]3[C@@H](O)[C@H](n4ccc(=O)[nH]c4=O)O[C@@H]3COP(=O)(O)O[C@H]3[C@@H](O)[C@H](n4ccc(N)nc4=O)O[C@@H]3COP(=O)(O)O[C@H]3[C@@H](O)[C@H](n4ccc(=O)[nH]c4=O)O[C@@H]3COP(=O)(O)O[C@H]3[C@@H](O)[C@H](n4cnc5c(=O)[nH]c(N)nc54)O[C@@H]3COP(=O)(O)O[C@H]3[C@@H](O)[C@H](n4ccc(=O)[nH]c4=O)O[C@@H]3CO)[C@@H](O)[C@H]2O)c(=O)[nH]c1=O (some centres not stated),67,91,53,75
Cc1cn([C@H]2C[C@H](OP(=O)(O)OC[C@H]3O[C@@H](n4cc(C)c(=O)[nH]c4=O)C[C@@H]3O)[C@@H](COP(=O)(O)O[C@H]3[C@@H](O)[C@H](n4ccc(N)nc4=O)O[C@@H]3COP(=O)(O)O[C@H]3[C@@H](O)[C@H](n4cnc5c(=O)[nH]c(N)nc54)O[C@@H]3COP(=O)(O)O[C@H]3[C@@H](O)[C@H](n4cnc5c(N)ncnc54)O[C@@H]3COP(=O)(O)O[C@H]3[C@@H](O)[C@H](n4cnc5c(=O)[nH]c(N)nc54)O[C@@H]3COP(=O)(O)O[C@H]3[C@@H](O)[C@H](n4cnc5c(N)ncnc54)O[C@@H]3COP(=O)(O)O[C@H]3[C@@H](O)[C@H](n4ccc(N)nc4=O)O[C@@H]3COP(=O)(O)O[C@H]3[C@@H](O)[C@H](n4ccc(N)nc4=O)O[C@@H]3COP(=O)(O)O[C@H]3[C@@H](O)[C@H](n4ccc(=O)[nH]c4=O)O[C@@H]3COP(=O)(O)O[C@H]3[C@@H](O)[C@H](n4cnc5c(=O)[nH]c(N)nc54)O[C@@H]3COP(=O)(O)O[C@H]3[C@@H](O)[C@H](n4cnc5c(N)ncnc54)O[C@@H]3COPO[C@H]3[C@@H](O)[C@H](n4ccc(N)nc4=O)O[C@@H]3COP(=O)(O)O[C@H]3[C@@H](O)[C@H](n4cnc5c(=O)[nH]c(N)nc54)O[C@@H]3COP(=O)(O)O[C@H]3[C@@H](O)[C@H](n4cnc5c(=O)[nH]c(N)nc54)O[C@@H]3COP(=O)(O)O[C@H]3[C@@H](O)[C@H](n4cnc5c(=O)[nH]c(N)nc54)O[C@@H]3COP(=O)(O)O[C@H]3[C@@H](O)[C@H](n4ccc(=O)[nH]c4=O)O[C@@H]3COP(=O)(O)O[C@H]3[C@@H](O)[C@H](n4ccc(N)nc4=O)O[C@@H]3COP(=O)(O)O[C@H]3[C@@H](O)[C@H](n4ccc(=O)[nH]c4=O)O[C@@H]3COP(=O)(O)O[C@H]3[C@@H](O)[C@H](n4ccc(N)nc4=O)O[C@@H]3COP(=O)(O)O[C@H]3[C@@H](O)[C@H](n4ccc(=O)[nH]c4=O)O[C@@H]3CO)O2)c(=O)[nH]c1=O (some centres not stated),< 20,< 20,–,–
Cc1cn([C@H]2C[C@H](OP(=O)(O)OC[C@H]3O[C@@H](n4cnc5c(=O)[nH]c(N)nc54)C[C@@H]3OP(=O)(O)OC[C@H]3O[C@@H](n4cc(C)c(=O)[nH]c4=O)C[C@@H]3OP(=O)(O)OC[C@H]3O[C@@H](n4ccc(N)nc4=O)C[C@@H]3OP(=O)(O)OC[C@H]3O[C@@H](n4cc(C)c(=O)[nH]c4=O)C[C@@H]3OP(=O)(O)OC[C@H]3O[C@@H](n4cnc5c(=O)[nH]c(N)nc54)C[C@@H]3OP(=O)(O)OC[C@H]3O[C@@H](n4cnc5c(=O)[nH]c(N)nc54)C[C@@H]3OP(=O)(O)OC[C@H]3O[C@@H](n4ccc(N)nc4=O)C[C@@H]3OP(=O)(O)OC[C@H]3O[C@@H](n4ccc(N)nc4=O)C[C@@H]3OP(=O)(O)OC[C@H]3O[C@@H](n4cnc5c(N)ncnc54)C[C@@H]3OP(=O)(O)OC[C@H]3O[C@@H](n4cnc5c(=O)[nH]c(N)nc54)C[C@@H]3OP(=O)(O)OC[C@H]3O[C@@H](n4cc(C)c(=O)[nH]c4=O)C[C@@H]3OP(=O)(O)OC[C@H]3O[C@@H](n4ccc(N)nc4=O)C[C@@H]3OP(=O)(O)OC[C@H]3O[C@@H](n4ccc(N)nc4=O)C[C@@H]3OP(=O)(O)OC[C@H]3O[C@@H](n4cnc5c(N)ncnc54)C[C@@H]3OP(=O)(O)OC[C@H]3O[C@@H](n4ccc(N)nc4=O)C[C@@H]3OP(=O)(O)OC[C@H]3O[C@@H](n4cnc5c(N)ncnc54)C[C@@H]3OP(=O)(O)OC[C@H]3O[C@@H](n4cnc5c(=O)[nH]c(N)nc54)C[C@@H]3OP(=O)(O)OC[C@H]3O[C@@H](n4ccc(N)nc4=O)C[C@@H]3O)[C@@H](CO)O2)c(=O)[nH]c1=O,< 20,< 20,–,–

# — ChEMBL document CHEMBL1250442, “Inhibiting gene expression at transcription start sites in chromosomal DNA with antigene RNAs” (Nat Chem Biol, 2005)
